HUVEC inhibit: inhibitors of human endothelial cell proliferation; HUVEC proliferation, CellTiter-Glo luminescence, 72 h; hits give low values; viability, % at 10 µM (by protocol); hit rate 1.1% among 86,000;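 active means viability at or below 30%; inactive means viability above 30%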;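 further: 100% = median luminescence of DMSO-only cell control wells on each plate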
HCT116 bCat-KO: beta-catenin-lacking colon tumor cell growth suppression; HCT116 beta-catenin knockout viability, CellTiter-Glo, 60 h; hits give low values; hit rate 1.5% among 140,000; viability, % at 10 µM; AID 818;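 active means viability at or under a set limit, the compound median less 4 SD, cut at about 6% in these data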;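 further: 0% = Hyamine 1622 control at 20 µM and 100% = untreated cell control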
PTEN del growth: growth suppressors of cells with PTEN tumor suppressor deletion. HCT116 PTEN-null viability, CellTiter-Glo, 60 h; hits give low values. viability, % at 10 µM. hit rate 1.2% among 140,000. AID 827;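 active means viability at or below a set limit, 4 SD under the median of all tested compounds, cut at about 3.7% in these data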;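 further: PTEN knockout HCT116 line with beta catenin targeted HCT116 as companion control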
H69AR inhibit: blocks growth of human H69AR lung tumor cells; AID 598; hit rate 6% among 85,000; viability, % at 10 µM; H69AR lung tumor viability, ATP luminescence, 72 h; hits give low values;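 active means viability at or below 40%; inactive means viability above 40%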;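 further: multidrug resistant small cell line overexpressing MRP-1 efflux transporter; 100% = mean luminescence of untreated control wells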
Lung fibro prol: blocks proliferation of human lung fibroblasts | viability, % at 10 µM | LL 47 human lung fibroblast viability, ATP luminescence; hits give low values | AID 719 | hit rate 1.1% among 85,000;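 active means viability at or below 50% in the single dose screen; inactive means viability above 50%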;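 further: compound exposure lasted 72 h before the ATP readout; 100% = median luminescence of untreated cell-only wells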
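Test system: LL 47 human lung fibroblasts; Quantity: 1,150 cells/well; Buffer or medium: IMEM plus 15% FBS; Dosing: tenfold compound dosing solution, DMSO at 0.1%; Timing: overnight cell rest, 72 h compound treatment at 37 °C; Detection: ATP-based CellTiter-Glo luminescent readout; Read-out basis: viability percentage against median untreated-cell control; Controls: cell-only wells, no compound.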
Numbers without * were called inactive; nt = no result given. This excerpt belongs to a sample that is enriched for hits.

SMILES	HUVEC inhibit	HCT116 bCat-KO	PTEN del growth	H69AR inhibit	Lung fibro prol
CC1=C(C)/C(=N\OS(=O)(=O)c2ccc(C)cc2)C=CC1=O	nt	1.8*	1.7*	nt	nt
CC(=O)O[C@@]12CO[C@@H]1C[C@H](O)[C@@]1(C)C(=O)[C@H](O)C3=C(C)[C@@H](OC(=O)[C@H](O)[C@@H](NC(=O)OC(C)(C)C)c4ccccc4)C[C@](O)([C@@H](OC(=O)c4ccccc4)[C@H]21)C3(C)C	59	nt	nt	23*	61
CC1(C)CC(=O)c2sc(NC(=O)CCS(=O)(=O)c3ccccc3)nc2C1	78	3.6*	3.7*	1.1*	50
CC1Cc2ccccc2N1C(=O)c1ccnc(C(C)(C)C)c1 (stereo not drawn)	97	83	82	87	94
O=C(NC1CCCC1)c1ccc(S(=O)(=O)N2CCOCC2)cc1	96	104	101	84	98
CC(C)CC(COCc1ccc(Cl)cc1)N1CCN(C(=O)c2ccc(Cl)cc2Cl)CCC1=O (stereo not drawn)	nt	29	26	nt	nt
CCNc1ccc(C(=O)OCC)cc1NC(=O)c1cccc(S(=O)(=O)N(C)c2ccccc2)c1	nt	72	67	nt	nt
CCc1ccccc1NC(=O)c1ccc(-n2c(C)ccc2C)cc1	nt	3.8*	4	nt	nt
COC(=O)c1ccc(COc2ccccc2/C=C(\C#N)C(=O)Nc2c(C)cc(C)cc2C)cc1	nt	1.4*	1.1*	nt	nt
Cc1nc2ncnn2c(C)c1CCC(=O)N1CC(C)CC(C)C1 (stereo not drawn)	102	101	98	100	98
CCOC(=O)c1ccc(N2C(=O)C=CC2=O)cc1	12*	97	110	1.9*	4.3*
Cc1ccccc1OCc1nnc(SCC(=O)Nc2ccc3c(c2)oc2ccccc23)n1C	60	92	98	21*	61
N#CC1=C(N)Oc2c(ccc3cccnc23)C1c1cccnc1 (stereo not drawn)	nt	4.5*	4	nt	nt
CN1/C(=C\C(=O)c2cccs2)C(C)(C)c2ccccc21	nt	85	84	nt	nt
Cc1ccc(NC(=O)C2(c3ccccc3)CCOCC2)c([N+](=O)[O-])c1	nt	86	98	nt	nt
Cc1cc(C)c(COc2ccc(/C=N/n3c(C)n[nH]c3=S)cc2)c(C)c1	nt	66	85	nt	nt
CCCN1C(=O)SC(CC(=O)Nc2ccccc2C)C1=O (stereo not drawn)	93	66	69	30*	106
COc1ccc(NC(=O)CN2C(=O)C(C)SC(C)C2=O)c(OC)c1 (stereo not drawn)	nt	93	101	nt	nt
CCCCCC(=O)NNC(=O)c1ccc(F)cc1	nt	100	108	nt	nt
COC(=O)c1sccc1NC(=O)COc1ccc(Cl)cc1Cl	nt	77	80	nt	nt
COc1cc(/C=C/C(=O)N2C(=O)c3cccc(N)c3C2=O)cc(OC)c1OC	nt	4.5*	9	nt	nt
COc1ccc(C2=Nn3c(nnc3-c3ccccn3)SC2)cc1	82	56	46	24*	88
COc1ccc(NS(=O)(=O)c2cc(C)ccc2NC(=O)c2cc(C)oc2C)cc1	39	11	12	29*	55
CC(C)n1c(SCC(=O)Nc2nc3c(s2)CCCC3)nc2c1c(=O)n(C)c(=O)n2C	79	67	71	34*	93
CCN(c1ccccc1)S(=O)(=O)c1ccc(OC)c(OC)c1	119	100	106	105	91
SMILES	HUVEC inhibit	HCT116 bCat-KO	PTEN del growth	H69AR inhibit	Lung fibro prol
Cc1snc(S(=O)(=O)/C(C#N)=N/Nc2ccc(C(F)(F)F)cc2)c1C#N	61	91	93	94	89
Cc1oc(-c2cccc(Cl)c2)nc1CN1CCC(C(=O)N2CCN(c3ccccc3F)CC2)CC1	16*	nt	nt	5.8*	86
Cc1[nH]nc(N=CC2=C(O)CC(c3ccco3)CC2=O)c1-c1ccc(Cl)cc1 (stereo not drawn)	87	82	86	22*	97
CC1=C/C(=N\OC(=O)/C=C/c2ccccc2)C(C)=CC1=O	nt	47	52	nt	nt
c1ccc(CSc2nnc(-c3c[nH]c4ccccc34)o2)cc1	27*	72	63	97	106
CC(=O)Nc1cccc(Oc2cc(C#N)c(C#N)cc2N2CCCCCC2)c1	70	69	76	32*	90
CCc1nnc(NC(=O)CSc2ccc(-c3nc4ccc(C)cc4[nH]3)cn2)s1	nt	80	84	nt	nt
CC1Cc2cc(-c3csc(NC(=O)Cc4cccs4)n3)ccc2N1S(C)(=O)=O (stereo not drawn)	67	5.6*	6	75	79
CCCCCC(=O)NNC(=O)c1ccc(-c2ccccc2)cc1	nt	106	101	nt	nt
CCCCN(C)C/C(O)=C(\C#N)c1nc(-c2ccccc2)cs1	82	102	92	39*	96
COc1ccccc1N1CCN(c2cc(C)nc3nc(C)nn23)CC1	99	87	92	40*	99
Cc1nc2c(c(=O)n1CC1CCCO1)c1nc3ccccc3nc1n2CCC(C)C (stereo not drawn)	84	nt	nt	93	90
Cc1ccc(NC(=O)CN2CCCN(S(=O)(=O)c3ccc(Br)s3)CC2)cc1	100	72	80	31*	100
c1ccc(-n2nnnc2Sc2ncnc3sc4c(c23)CCCC4)cc1	nt	4.5*	4	nt	nt
CC(=O)NC1=C(C#N)C(c2ccccc2)c2c(ccc3ccccc23)O1 (stereo not drawn)	nt	45	43	nt	nt
N#CC1=C(N)Oc2cc(O)ccc2C1c1cccs1 (stereo not drawn)	96	84	85	67	100
COc1ccc(OCC(O)Cn2c(Br)nc3c2c(=O)[nH]c(=O)n3C)cc1 (stereo not drawn)	94	28	19	35*	98
COc1ccc(C(c2sc3ncnn3c2O)N2CCN(c3ccccc3F)CC2)cc1OC (stereo not drawn)	37	94	90	90	93
Oc1cccc(Nc2nc(NCC3CCCO3)c3ccccc3n2)c1 (stereo not drawn)	85	1.9*	3.4*	104	90
CCN(C(=O)c1coc(=O)c(Br)c1)c1ccc2c(c1)OCO2	77	83	85	2.0*	92
CC(=O)N(C)C1=C(N2CCOCC2)C(=O)c2ccccc2C1=O	nt	0.7*	0.8*	nt	nt
CCn1c2ccccc2c2nnc(SCc3cc(=O)n4ccsc4n3)nc21	100	nt	nt	77	83
CN(C(=O)CSc1nc(N)c2c3c(sc2n1)CSC(C)(C)C3)c1ccccc1	nt	102	112	nt	nt
Cc1cccc(C(=O)Nc2nccs2)c1[N+](=O)[O-]	nt	94	102	nt	nt
Cc1nnc2sc(-c3ccc(NC(=O)CSc4ccc(Cl)cc4)cc3)nn12	75	96	101	93	98
Cc1ccc2nc(N(CCCN(C)C)C(=O)c3cc4ccccc4oc3=O)sc2c1	nt	84	90	nt	nt
COc1ccc(CCC(=O)Nc2cc(Cl)ccc2OC)cc1	82	69	69	24*	91

Screening data from PubChem BioAssay.
